The source of these data is ChEMBL document CHEMBL1153509, “2-O-beta-d-glucopyranosyl-sn-glycerol based analogues of sulfoquinovosyldiacylglycerols (SQDG) and their role in inhibiting Epstein-Barr virus early antigen activation” (Bioorg Med Chem, 2009).

Data set [1] is described as follows: Cytotoxicity against human Raji cells assessed as cell viability at 500 molar ratio after 48 hrs by trypan blue staining method. The data set is classed as cell-based. The conditions noted are these: read-out: Activity. In outline:
(§1)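 Raji cells (1×10^6/mL) in RPMI 1640 with 10% fetal calf serum were incubated 48 h at 37 °C with 4 mM n-butyric acid, 32 pmol TPA in DMSO and test compound in DMSO. Compound doses were set as mol ratio to TPA. Viability was read by Trypan Blue staining 2 days after treatment.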

Data set [2] concerns Raji. Description: Inhibition of 12-O-tetradecanoylphorbol-13-acetate-induced EBV-early antigen activation in human Raji cells assessed as early antigen induction at 10 molar ratio after 48 hrs by conventional indirect immunofluorescence technique relative to TPA. In kind it is cell-based. Also on record: scale not given: the % may be the effect or the level left. The conditions noted are these: human gammaherpesvirus 4. In outline:
(§2)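 Raji cells (1×10^6/mL, RPMI 1640 plus 10% FCS) were incubated at 37 °C for 48 h in medium with 4 mM n-butyric acid, 32 pmol TPA in DMSO and test compound in DMSO, dosed as mol ratio to TPA. EA was detected by indirect immunofluorescence using high-titer EBV-positive NPC patient sera and FITC anti-human IgG, counting at least 500 cells. Runs were in triplicate. Results are expressed as % of the butyric acid plus TPA control (100%).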

The test system of data set [3] is Raji. Description: Inhibition of 12-O-tetradecanoylphorbol-13-acetate-induced EBV-early antigen activation in human Raji cells assessed as early antigen induction at 500 molar ratio after 48 hrs by conventional indirect immunofluorescence technique relative to TPA. The conditions noted are these: human gammaherpesvirus 4. In kind it is cell-based. Also on record: scale not given: the % may be the effect or the level left. In outline:
as §2

The nature of data set [4]: Cytotoxicity against human Raji cells assessed as cell viability at 10 molar ratio after 48 hrs by trypan blue staining method. The data set is classed as cell-based. The conditions noted are these: read-out: Activity. The essentials:
as §1

The nature of data set [5]: Cytotoxicity against human Raji cells assessed as cell viability at 1000 molar ratio after 48 hrs by trypan blue staining method. In kind it is cell-based. The conditions noted are these: read-out: Activity. The essentials:
as §1

Data set [6] in a line: Inhibition of 12-O-tetradecanoylphorbol-13-acetate-induced EBV-early antigen activation in human Raji cells assessed per TPA after 48 hrs by conventional indirect immunofluorescence technique. The data set is classed as cell-based, human gammaherpesvirus 4. The essentials:
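Raji cells (1×10^6/mL) were treated at 37 °C for 48 h with 4 mM n-butyric acid, 32 pmol TPA and test compound in DMSO. EA-positive cells were scored by indirect immunofluorescence (NPC patient sera, FITC anti-human IgG), at least 500 cells per run, in triplicate. IC50 was given as the compound/TPA mol ratio inhibiting 50% of the TPA-activated positive control.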

For data set [7], the system named is Raji. Description: Inhibition of 12-O-tetradecanoylphorbol-13-acetate-induced EBV-early antigen activation in human Raji cells assessed as early antigen induction at 100 molar ratio after 48 hrs by conventional indirect immunofluorescence technique relative to TPA. The data set is classed as cell-based. Also on record: scale not given: the % may be the effect or the level left. The conditions noted are these: human gammaherpesvirus 4. In outline:
as §2

Data set [8] has as its system Raji. Nature of the data set: Inhibition of 12-O-tetradecanoylphorbol-13-acetate-induced EBV-early antigen activation in human Raji cells assessed as early antigen induction at 1000 molar ratio after 48 hrs by conventional indirect immunofluorescence technique relative to TPA. In kind it is cell-based. The following applies: human gammaherpesvirus 4. Further details: scale not given: the % may be the effect or the level left. The essentials: as §2

A short description of data set [9]: Cytotoxicity against human Raji cells assessed as cell viability at 100 molar ratio after 48 hrs by trypan blue staining method. In kind it is cell-based. The conditions noted are these: read-out: Activity. In outline: as §1

Each structure is given as a SMILES string.

Regarding `CCCCCC(=O)OCC(COC(=O)CCCCC)O[C@@H]1O[C@H](CS(=O)(=O)[O-])[C@@H](O)[C@H](O)[C@H]1O.[Na+]`, in data set [1], the viability at 48 h, 500 molar ratio was 70%. The Activity was determined as 100% in data set [2], 60.5% in data set [3], 84.3% in data set [7] and 20.3% in [8]. Also, the viability at 48 h, 10 molar ratio in [4] was 80%. Further, the viability at 48 h, 1000 molar ratio in [5] was determined as 50%. Moreover, the IC50 in data set [6] was 539 mol ratio/TPA. Also, the viability at 48 h, 100 molar ratio in data set [9] was found to be 80%.

For the compound `CCCCCCCCCCCCCCCCCC(=O)OCC(COC(=O)CCCCCCCCCCCCCCCCC)O[C@@H]1O[C@H](CO)[C@@H](O)[C@H](O)[C@H]1O`, the viability at 48 h, 500 molar ratio in [1] amounted to 70%. Moreover, the Activity is 100% in data set [2], 57.8% in [3], 82.8% in data set [7] and 16.2% in data set [8]. In addition, in [4], the viability at 48 h, 10 molar ratio is 80%. The viability at 48 h, 1000 molar ratio in data set [5] amounted to 60%. Besides, the IC50 in [6] was found to be 484 mol ratio/TPA. Moreover, the viability at 48 h, 100 molar ratio in [9] turned out to be 80%.

With `CCCCCC(=O)OCCO[C@@H]1O[C@H](CO)[C@H](O)[C@H](O)[C@H]1O`, the viability at 48 h, 500 molar ratio in data set [1] worked out at 80%. Besides, the Activity in data set [2] was found to be 100%; in data set [3], 49.5%; in data set [7] it was 78.5%; in data set [8] it was 6.7%. The viability at 48 h, 10 molar ratio in data set [4] stood at 80%. Also, the viability at 48 h, 1000 molar ratio in data set [5] is 70%. The compound also yielded an IC50 in data set [6] of 350 mol ratio/TPA. The viability at 48 h, 100 molar ratio in data set [9] came out at 80%.

Regarding `CCCCCCCCCCCCCCCCCC(=O)OCC(COC(=O)CCCCCCCCCCCCCCCCC)O[C@@H]1O[C@H](CS(=O)(=O)[O-])[C@@H](O)[C@H](O)[C@H]1O.[Na+]`, the viability at 48 h, 500 molar ratio in data set [1] is 70%. Further, the Activity in data set [2] came out at 100%; in data set [3], 65.1%; in [7], 87.4%; in data set [8], 25.1%. For the same compound, the viability at 48 h, 10 molar ratio in [4] worked out at 80%. Also, the viability at 48 h, 1000 molar ratio in data set [5] was found to be 50%. The compound further showed an IC50 in data set [6] of 632 mol ratio/TPA. In addition, the viability at 48 h, 100 molar ratio in data set [9] came out at 80%.

`CCCCCC(=O)OCC(COC(=O)CCCCC)O[C@@H]1O[C@H](CO)[C@@H](O)[C@H](O)[C@H]1O`: the viability at 48 h, 500 molar ratio in data set [1] is 70%. The Activity was 100% in data set [2], 46.8% in data set [3], 76.9% in data set [7] and 9.3% in data set [8]. The viability at 48 h, 10 molar ratio in [4] came to 80%. Also, the viability at 48 h, 1000 molar ratio in [5] was found to be 60%. For the same compound, in data set [6], the IC50 came to 327 mol ratio/TPA. In data set [9], the viability at 48 h, 100 molar ratio is 80%.

As for `CCCCCCCCCCCC(=O)OCC(COC(=O)CCCCCCCCCCC)O[C@@H]1O[C@H](CS(=O)(=O)[O-])[C@@H](O)[C@H](O)[C@H]1O.[Na+]`, in [1], the viability at 48 h, 500 molar ratio is 70%. Besides, the Activity was 100% in data set [2], 62.6% in data set [3], 85.2% in [7] and 23.4% in [8]. Further, in data set [4], the viability at 48 h, 10 molar ratio is 80%. For the same compound, the viability at 48 h, 1000 molar ratio in [5] came out at 50%. Besides, the IC50 in data set [6] came to 581 mol ratio/TPA. The viability at 48 h, 100 molar ratio in [9] was determined as 80%.

On to `CCCCCCCCCCCC(=O)OCC(COC(=O)CCCCCCCCCCC)O[C@@H]1O[C@H](CO)[C@@H](O)[C@H](O)[C@H]1O`, for which the viability at 48 h, 500 molar ratio in data set [1] was determined as 70%. The Activity came to 100% in [2], 52.4% in data set [3], 80.5% in data set [7] and 13% in data set [8]. Further, the viability at 48 h, 10 molar ratio in [4] was found to be 80%. The viability at 48 h, 1000 molar ratio in data set [5] was 60%. The IC50 in data set [6] was 402 mol ratio/TPA. Besides, in [9], the viability at 48 h, 100 molar ratio turned out to be 80%.

Take `CCCCCC(=O)OC[C@H](CO)O[C@@H]1O[C@H](COC(=O)CCCCC)[C@@H](O)[C@H](O)[C@H]1O`: the viability at 48 h, 500 molar ratio in data set [1] was 80%. The Activity in [2] was 71.5%; in data set [3], 15.1%; in data set [7], 34.6%; in data set [8] it was 0%. The viability at 48 h, 10 molar ratio in data set [4] stood at 80%. Besides, in data set [5], the viability at 48 h, 1000 molar ratio worked out at 70%. In addition, the IC50 in data set [6] is 37.3 mol ratio/TPA. Moreover, the viability at 48 h, 100 molar ratio in [9] stood at 80%.
